Reference: ChEMBL document CHEMBL5032502, “Syntheses, Biological Evaluations, and Mechanistic Studies of Benzo[c][1,2,5]oxadiazole Derivatives as Potent PD-L1 Inhibitors with In Vivo Antitumor Activity” (J Med Chem, 2021)
Calls of active or inactive are those of the source. No cut-off for these calls is given here.

Experiments:
[1] = test system: Jurkat; assay: Cytotoxicity against human Jurkat cells expressing PD-1/NFAT/Luc assessed as inhibition of cell viability at 10 uM incubated for 24 hrs by CCK8 assay; assay type: functional, cell-based
Procedure, shortened: (§1)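 PD-1⁺/NFAT-luc/Jurkat cells seeded at 20 000 per well, treated with compound in medium with 1% final DMSO for 24 h. CCK8 added for 4 h, then absorbance read.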

[2] = test system: CHO-K1; assay: Cytotoxicity against CHO-K1 cells expressing PD-L1/aAPC assessed as inhibition of cell viability at 10 uM incubated for 24 hrs by MTT assay; assay type: functional, cell-based; conditions: Cricetulus griseus
Procedure, shortened: (§2)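 PD-L1⁺/aAPC/CHO-K1 cells (2000/well) or MC38 cells (5000/well) allowed to adhere for 12 h, then exposed to compound in medium with 1% final DMSO for 24 h. MTT added for 4 h, medium replaced with DMSO, absorbance read.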

[3] = test system: MC-38; assay: Cytotoxicity against mouse MC38 cells assessed as inhibition of cell viability at 10 uM incubated for 24 hrs by MTT assay; assay type: functional, cell-based; procedure, shortened: as §2
[4] = molecular target: T1, Programmed cell death protein 1/Programmed cell death 1 ligand 1 (Homo sapiens, UniProt Q9NZQ7); assay: Inhibition of human PD-1/PD-L1 interaction assessed as blockade activity incubated for 15 mins by HTRF assay; assay type: protein-complex assay
T1 sequence (Q15116 whole entry): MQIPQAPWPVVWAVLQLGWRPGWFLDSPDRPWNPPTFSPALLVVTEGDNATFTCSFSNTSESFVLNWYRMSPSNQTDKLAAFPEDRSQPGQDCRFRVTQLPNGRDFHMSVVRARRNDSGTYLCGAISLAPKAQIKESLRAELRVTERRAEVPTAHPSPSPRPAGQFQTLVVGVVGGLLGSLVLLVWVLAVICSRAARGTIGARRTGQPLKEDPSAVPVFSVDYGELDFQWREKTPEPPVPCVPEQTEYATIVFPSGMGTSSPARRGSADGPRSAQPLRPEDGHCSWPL
T1 sequence (Q9NZQ7 whole entry): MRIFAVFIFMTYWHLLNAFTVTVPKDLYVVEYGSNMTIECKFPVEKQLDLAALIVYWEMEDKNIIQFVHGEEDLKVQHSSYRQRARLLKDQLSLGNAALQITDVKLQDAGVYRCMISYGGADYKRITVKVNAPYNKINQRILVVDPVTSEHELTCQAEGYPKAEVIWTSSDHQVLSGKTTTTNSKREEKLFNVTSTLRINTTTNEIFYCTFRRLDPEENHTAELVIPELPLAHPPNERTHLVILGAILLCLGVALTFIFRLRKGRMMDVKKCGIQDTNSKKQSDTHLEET
Procedure, shortened: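 Tag1-PD-L1 and Tag2-PD-1 proteins preincubated with compound (0.1 nM to 10 μM, triplicate) 15 min at room temperature, then anti-Tag1-Eu³⁺/anti-Tag2-XL665 added for 2 h at room temperature. Excitation 337 nm, emission 665 and […]. Signal taken as 665/615 ratio ×10 000; IC50 fitted from inhibition rates.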

[5] = test system: MC-38; assay: Cytotoxicity against mouse MC38 cells assessed as inhibition of cell viability at 0.1 to 10 uM incubated for 24 hrs by MTT assay; assay type: functional, cell-based; conditions: dose 0.1-10 µM; procedure, shortened: as §2
[6] = test system: CHO-K1; assay: Cytotoxicity against CHO-K1 cells expressing PD-L1/aAPC assessed as inhibition of cell viability at 0.1 to 10 uM incubated for 24 hrs by MTT assay; assay type: functional, cell-based; conditions: Cricetulus griseus, dose 0.1-10 µM; procedure, shortened: as §2
[7] = test system: Jurkat; assay: Cytotoxicity against human Jurkat cells expressing PD-1/NFAT/Luc assessed as inhibition of cell viability at 0.1 to 10 uM incubated for 24 hrs by CCK8 assay; assay type: functional, cell-based; conditions: dose 0.1-10 µM; procedure, shortened: as §1
[8] = Cmax in Sprague-Dawley rat at 10 mg/kg, po measured upto 24 hrs by LC-MS analysis; assay type: ADME, organism-based; parameters: route oral, dose 10 mg/kg, time <=24; conditions: in vivo
Procedure, shortened: (§3)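 Male animals fasted 12 h before dosing. Plasma levels measured by LC-MS, with the prodrug quantified as the parent acid. Mean ± SEM, n = 3.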

[9] = Clearance in Sprague-Dawley rat at 2 mg/kg, iv measured upto 24 hrs by LC-MS analysis; assay type: ADME, organism-based; conditions: in vivo; procedure, shortened: as §3
[10] = molecular target: Programmed cell death protein 1/Programmed cell death 1 ligand 1 (Homo sapiens) (UniProt Q15116+Q9NZQ7); conditions: Jurkat, time 6.0 hrs
[11] = AUC (0 to t) in Sprague-Dawley rat at 10 mg/kg, po measured upto 24 hrs by LC-MS analysis; assay type: ADME, organism-based; parameters: route oral, dose 10 mg/kg, time <=24; conditions: in vivo; procedure, shortened: as §3
[12] = Oral bioavailability in Sprague-Dawley rat at 10 mg/kg measured upto 24 hrs by LC-MS analysis; assay type: ADME, organism-based; conditions: in vivo
Procedure, shortened: (§4)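 Male Sprague-Dawley rats or C57BL/6 mice fasted 12 h before dosing, given oral (po) or intravenous (iv) doses. Plasma levels measured by LC-MS. Parameters reported as mean ± SEM, n = 3.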

[13] = molecular target: Voltage-gated inwardly rectifying potassium channel KCNH2 (Homo sapiens, UniProt Q12809); assay: Inhibition of human ERG
Chain of Voltage-gated inwardly rectifying potassium channel KCNH2 (Q12809 whole entry): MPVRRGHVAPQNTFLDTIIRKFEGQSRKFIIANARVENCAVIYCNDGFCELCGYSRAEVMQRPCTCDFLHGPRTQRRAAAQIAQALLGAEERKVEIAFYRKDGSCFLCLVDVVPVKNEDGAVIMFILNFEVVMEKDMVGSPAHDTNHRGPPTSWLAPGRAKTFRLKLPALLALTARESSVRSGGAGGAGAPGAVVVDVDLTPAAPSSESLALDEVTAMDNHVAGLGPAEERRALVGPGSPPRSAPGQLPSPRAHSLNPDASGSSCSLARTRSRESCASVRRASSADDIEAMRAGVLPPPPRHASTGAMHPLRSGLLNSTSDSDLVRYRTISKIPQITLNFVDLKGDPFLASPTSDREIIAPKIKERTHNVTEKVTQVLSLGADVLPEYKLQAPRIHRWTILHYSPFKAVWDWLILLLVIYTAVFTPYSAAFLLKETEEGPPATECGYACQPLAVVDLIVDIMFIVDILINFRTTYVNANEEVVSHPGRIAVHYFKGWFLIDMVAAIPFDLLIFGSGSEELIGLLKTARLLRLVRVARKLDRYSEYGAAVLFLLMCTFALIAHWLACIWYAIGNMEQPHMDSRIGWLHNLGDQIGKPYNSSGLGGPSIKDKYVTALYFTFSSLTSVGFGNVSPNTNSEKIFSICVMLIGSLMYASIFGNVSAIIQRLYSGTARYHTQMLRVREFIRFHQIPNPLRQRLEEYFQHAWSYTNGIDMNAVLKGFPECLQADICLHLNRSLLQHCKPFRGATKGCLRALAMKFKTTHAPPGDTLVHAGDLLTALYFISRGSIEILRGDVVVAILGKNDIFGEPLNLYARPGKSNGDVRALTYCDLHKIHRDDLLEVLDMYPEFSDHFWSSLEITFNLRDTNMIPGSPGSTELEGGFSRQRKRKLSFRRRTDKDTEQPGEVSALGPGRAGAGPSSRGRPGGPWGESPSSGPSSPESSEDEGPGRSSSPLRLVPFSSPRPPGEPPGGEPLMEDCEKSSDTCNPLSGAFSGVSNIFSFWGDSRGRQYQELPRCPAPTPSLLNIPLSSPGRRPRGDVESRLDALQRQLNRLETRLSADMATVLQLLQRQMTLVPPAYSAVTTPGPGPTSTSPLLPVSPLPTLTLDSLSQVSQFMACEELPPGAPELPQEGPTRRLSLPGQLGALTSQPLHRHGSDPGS

[14] = AUC (0 to t) in Sprague-Dawley rat at 2 mg/kg, iv measured upto 24 hrs by LC-MS analysis; assay type: ADME, organism-based; parameters: route intravenous, dose 2 mg/kg, time <=24; conditions: in vivo; procedure, shortened: as §3
[15] = Half life in Sprague-Dawley rat at 10 mg/kg, po measured upto 24 hrs by LC-MS analysis; assay type: ADME, organism-based; conditions: in vivo; procedure, shortened: as §3
[16] = Cmax in Sprague-Dawley rat at 2 mg/kg, iv measured upto 24 hrs by LC-MS analysis; assay type: ADME, organism-based; parameters: route intravenous, dose 2 mg/kg, time <=24; conditions: in vivo; procedure, shortened: as §3
[17] = Half life in Sprague-Dawley rat at 2 mg/kg, iv measured upto 24 hrs by LC-MS analysis; assay type: ADME, organism-based; conditions: in vivo; procedure, shortened: as §3
[18] = Tmax in Sprague-Dawley rat at 10 mg/kg, po measured upto 24 hrs by LC-MS analysis; assay type: ADME, organism-based; conditions: in vivo; procedure, shortened: as §4
[19] = molecular target: Programmed cell death protein 1 (Homo sapiens) (UniProt Q15116); assay: Binding affinity to human PD-1 assessed as dissociation constant by surface plasmon resonance analysis
Chain of Programmed cell death protein 1 (Homo sapiens) (Q15116 whole entry): as the sequence (Q15116 whole entry) above
Procedure, shortened: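 His-tagged human PD-L1 IgV or Fc-tagged human PD-1 IgV immobilized on a CM5 chip by amine coupling in 10 mM sodium acetate, pH 4.5. Compound serially diluted in PBS with 0.05% Tween 20 and 5% DMSO and flowed over the chip. KD fitted by instrument software, mean ± SEM of two to three independent experiments.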

[20] = Tmax in Sprague-Dawley rat at 2 mg/kg, iv measured upto 24 hrs by LC-MS analysis; assay type: ADME, organism-based; conditions: in vivo; procedure, shortened: as §4
[21] = molecular target: T1, Programmed cell death protein 1/Programmed cell death 1 ligand 1; assay: Inhibition of human PD-1/PD-L1 interaction in human Jurkat cells expressing PD-1/NFAT/Luc cocultured with CHO-K1 cells expressing PD-L1/aAPC assessed as Jurkat T-lymphocyte activation measured after 6 hrs by luciferase reporter gene based luminescence assay; assay type: cell-based

## COc1nc(OCc2cccc(-c3ccccc3)c2C)ccc1CNCCNC(C)=O
[1]
  Activity: Active
[2]
  Activity: Active
[3]
  Activity: Active

## O=C(O)[C@@H](CO)NCc1cc(Cl)c(OCc2cccc(-c3cccc(F)c3F)c2Cl)cc1OCc1ccc2nonc2c1
[4]
  IC50: 162 nM

## O=C(O)[C@@H](CO)NCc1cc(F)c(OCc2cccc(-c3ccccc3)c2Br)cc1OCc1ccc2nonc2c1
[5]
  Activity: inactive
[6]
  Activity: inactive
[4]
  IC50: 7.8 nM
[7]
  Activity: inactive

## O=C(O)[C@@H](CO)NCc1ccc(OCc2cccc(-c3ccccc3)c2C(F)(F)F)cc1OCc1ccc2nonc2c1
[4]
  IC50: 1380 nM

## CC(=O)NCCNCc1cc(Cl)c(OCc2cccc(-c3ccccc3)c2Br)cc1OCc1ccc2nonc2c1
[4]
  IC50: 130 nM

## O=C(O)[C@@H](CO)NCc1cc(Cl)c(OCc2cccc(-c3ccccc3)c2F)cc1OCc1ccc2nonc2c1
[5]
  Activity: inactive
[6]
  Activity: inactive
[4]
  IC50: 3.5 nM
[7]
  Activity: inactive

## O=C(O)CNCc1cc(Cl)c(OCc2cccc(-c3ccccc3)c2Br)cc1OCc1ccc2nonc2c1
[4]
  IC50: 33.7 nM

## O=C(O)[C@@H](CO)NCc1cc(Cl)c(OCc2cccc(-c3ccc(F)cc3)c2Cl)cc1OCc1ccc2nonc2c1
[4]
  IC50: 56.1 nM

## CC(C)C[C@H](NCc1cc(Cl)c(OCc2cccc(-c3ccccc3)c2Cl)cc1OCc1ccc2nonc2c1)C(=O)N[C@H](CC(C)C)C(=O)O
[4]
  IC50: 1580 nM

## O=C(O)[C@@H](CO)NCc1cc(Cl)c(OCc2cccc(-c3cccc(Cl)c3)c2Br)cc1OCc1ccc2nonc2c1
[4]
  IC50: 24.3 nM

## O=C(O)[C@@H](CO)NCc1cc(Cl)c(OCc2cccc(-c3ccccc3)c2Cl)cc1OCc1ccc2nonc2c1
[4]
  IC50: 3.3 nM

## Cc1c(COc2ccc(CN[C@H](CO)C(=O)O)c(OCc3cccc4nonc34)c2)cccc1-c1ccccc1
[4]
  IC50: 2160 nM

## O=C(O)[C@@H](CO)NCc1cc(Cl)c(OCc2cccc(-c3ccccc3)c2Br)cc1OCc1ccc2nonc2c1
[8]
  Cmax: 4.46 ng/mL
[9]
  clearance: 39.6 mL/min/kg
[10]
  RLU: 1.81
[5]
  Activity: inactive
[11]
  AUC(0-t) at 24 h: 15.2 ng·h/mL
[12]
  bioavailability: 0.35%
[13]
  IC50: > 30000 nM
[14]
  AUC(0-t) at 24 h: 860 ng·h/mL
[6]
  Activity: inactive
[15]
  half-life: 4.17 h
[16]
  Cmax: 2090 ng/mL
[17]
  half-life: 4.04 h
[7]
  Activity: inactive
[18]
  Tmax: 2.33 h
[19]
  Activity: inactive
[20]
  Tmax: 4.8 min

## Cc1c(COc2ccc(CN[C@H](CO)C(=O)O)c(OCc3ccc4ccoc4c3)c2)cccc1-c1ccccc1
[4]
  IC50: 2340 nM

## CC(C)(C)OC[C@@H](NCc1cc(Cl)c(OCc2cccc(-c3ccccc3)c2Cl)cc1OCc1ccc2nonc2c1)C(=O)N[C@H](CO)C(=O)O
[4]
  IC50: 393 nM

## OCCNCc1cc(Cl)c(OCc2cccc(-c3ccccc3)c2Br)cc1OCc1ccc2nonc2c1
[4]
  IC50: 30.8 nM

## CN1CCN(Cc2cc(Cl)c(OCc3cccc(-c4ccccc4)c3Br)cc2OCc2ccc3nonc3c2)CC1
[4]
  IC50: 3590 nM

## Cc1c(COc2ccc(CN[C@H](CO)C(=O)O)c(OCc3ccc4nsnc4c3)c2)cccc1-c1ccccc1
[4]
  IC50: 206 nM

## O=C(O)[C@@H](CO)NCc1cc(F)c(OCc2cccc(-c3ccccc3)c2Cl)cc1OCc1ccc2nonc2c1
[4]
  IC50: 9.5 nM

## O=C(O)[C@@H](CO)NCc1cc(Cl)c(OCc2cccc(-c3cccc(OCCO)c3)c2Cl)cc1OCc1ccc2nonc2c1
[4]
  IC50: 101 nM

## O=C(O)[C@@H](CO)NCc1cc(Cl)c(OCc2cccc(-c3cccc(O)c3)c2Cl)cc1OCc1ccc2nonc2c1
[4]
  IC50: 58.7 nM

## NS(=O)(=O)CCNCc1cc(Cl)c(OCc2cccc(-c3ccccc3)c2Br)cc1OCc1ccc2nonc2c1
[4]
  IC50: 342 nM

## Cc1c(COc2cc(OCc3ccc4nonc4c3)c(CN[C@H](CO)C(=O)O)cc2Cl)cccc1-c1ccccc1
[4]
  IC50: 16.6 nM

## OC1CCC(NCc2cc(Cl)c(OCc3cccc(-c4ccccc4)c3Br)cc2OCc2ccc3nonc3c2)CC1 (centres undefined)
[4]
  IC50: 57.2 nM

## O=C(O)[C@@H](CO)NCc1cc(Cl)c(OCc2cccc(-c3cccc(OCCCO)c3)c2Cl)cc1OCc1ccc2nonc2c1
[4]
  IC50: 60.9 nM

## O=S(=O)(O)CCNCc1cc(Cl)c(OCc2cccc(-c3ccccc3)c2Br)cc1OCc1ccc2nonc2c1
[4]
  IC50: 26.9 nM

## COc1cccc(-c2cccc(COc3cc(OCc4ccc5nonc5c4)c(CN[C@H](CO)C(=O)O)cc3Cl)c2Br)c1
[4]
  IC50: 7.8 nM

## O=C(O)[C@H]1C[C@@H](O)CN1Cc1cc(Cl)c(OCc2cccc(-c3ccccc3)c2Br)cc1OCc1ccc2nonc2c1
[1]
  Activity: Active
[2]
  Activity: Active
[4]
  IC50: 24.3 nM
[3]
  Activity: Active

## CS(=O)(=O)c1ccc(-c2cccc(COc3cc(OCc4ccc5nonc5c4)c(CN[C@H](CO)C(=O)O)cc3Cl)c2Cl)cc1
[4]
  IC50: > 1000 nM

## Cc1c(COc2ccc(CN[C@H](CO)C(=O)O)c(OCc3cccc(C#N)c3)c2)cccc1-c1ccccc1
[1]
  Activity: Active
[10]
  RLU: 1.83
[21]
  EC50: 2080 nM
[2]
  Activity: Active
[4]
  IC50: 35.8 nM
[3]
  Activity: Active

## OC[C@@H](O)CNCc1cc(Cl)c(OCc2cccc(-c3ccccc3)c2Br)cc1OCc1ccc2nonc2c1
[4]
  IC50: 15.9 nM

## Cc1c(COc2ccc(CN[C@H](CO)C(=O)O)c(OCc3ccc4nonc4c3)c2)cccc1-c1ccccc1
[4]
  IC50: 33.7 nM

## OC[C@H](O)CNCc1cc(Cl)c(OCc2cccc(-c3ccccc3)c2Br)cc1OCc1ccc2nonc2c1
[4]
  IC50: 14.6 nM

## O=C(O)[C@@H](CO)NCc1cc(Br)c(OCc2cccc(-c3ccccc3)c2Br)cc1OCc1ccc2nonc2c1
[4]
  IC50: 27.5 nM

## OC1CCN(Cc2cc(Cl)c(OCc3cccc(-c4ccccc4)c3Br)cc2OCc2ccc3nonc3c2)CC1
[4]
  IC50: 1050 nM

## O=C(O)[C@@H]1CCCCN1Cc1cc(Cl)c(OCc2cccc(-c3ccccc3)c2Br)cc1OCc1ccc2nonc2c1
[4]
  IC50: 13.3 nM

## O=C(O)C1CN(Cc2cc(Cl)c(OCc3cccc(-c4ccccc4)c3Br)cc2OCc2ccc3nonc3c2)C1
[4]
  IC50: 52.3 nM

## O=C(O)[C@@H](CO)NCc1cc(Cl)c(OCc2cccc(-c3cccc(F)c3)c2Cl)cc1OCc1ccc2nonc2c1
[5]
  Activity: inactive
[6]
  Activity: inactive
[4]
  IC50: 6.5 nM
[7]
  Activity: inactive

## O=C1CC[C@@H](CNCc2cc(Cl)c(OCc3cccc(-c4ccccc4)c3Cl)cc2OCc2ccc3nonc3c2)N1
[4]
  IC50: 21.6 nM

## O=C(O)[C@@H](CO)NCc1cc(Cl)c(OCc2cccc(-c3cccc(F)c3)c2Br)cc1OCc1ccc2nonc2c1
[5]
  Activity: inactive
[6]
  Activity: inactive
[4]
  IC50: 8.2 nM
[7]
  Activity: inactive

## O=C(O)[C@@H](CO)NCc1cc(Cl)c(OCc2cccc(-c3cccc(OCCCO)c3)c2Br)cc1OCc1ccc2nonc2c1
[4]
  IC50: 30.9 nM

## Clc1cc(CNCCN2CCCCC2)c(OCc2ccc3nonc3c2)cc1OCc1cccc(-c2ccccc2)c1Cl
[4]
  IC50: 291 nM
